The source made the active and inactive calls. The calls are words filed in the database; no cut-off is given here.
What was measured:
[1] = molecular target: T1, Neuronal acetylcholine receptor; alpha4/beta2 (Homo sapiens, UniProt P17787+P43681); experiment: Agonist activity at human alpha4beta2 nAChR by cell-based rubidium flux assay
How it was run: (§1)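 Stably transfected cells expressing rat α3β4 or human α4β2 nAChR were used near confluence. They were preloaded with 86Rb+, washed, stimulated with test agonist, and the medium was separated before lysis. Efflux was taken as medium counts over total counts. Results are the mean ± SEM of 3–4 independent experiments.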

[2] = tested on: Mus musculus; experiment: Toxicity in iv dosed albino mouse measured after 1 hr; format: organism-based; conditions: in vivo
[3] = molecular target: T2, Neuronal acetylcholine receptor; alpha3/beta4 (Rattus norvegicus, UniProt P04757+P12392); experiment: Displacement of [3H]epibatidine from alpha3beta4 nAChR (unknown origin) expressed in HEK cell membranes after 4 hrs by liquid scintillation counting method
T2 sequence (P04757 whole entry): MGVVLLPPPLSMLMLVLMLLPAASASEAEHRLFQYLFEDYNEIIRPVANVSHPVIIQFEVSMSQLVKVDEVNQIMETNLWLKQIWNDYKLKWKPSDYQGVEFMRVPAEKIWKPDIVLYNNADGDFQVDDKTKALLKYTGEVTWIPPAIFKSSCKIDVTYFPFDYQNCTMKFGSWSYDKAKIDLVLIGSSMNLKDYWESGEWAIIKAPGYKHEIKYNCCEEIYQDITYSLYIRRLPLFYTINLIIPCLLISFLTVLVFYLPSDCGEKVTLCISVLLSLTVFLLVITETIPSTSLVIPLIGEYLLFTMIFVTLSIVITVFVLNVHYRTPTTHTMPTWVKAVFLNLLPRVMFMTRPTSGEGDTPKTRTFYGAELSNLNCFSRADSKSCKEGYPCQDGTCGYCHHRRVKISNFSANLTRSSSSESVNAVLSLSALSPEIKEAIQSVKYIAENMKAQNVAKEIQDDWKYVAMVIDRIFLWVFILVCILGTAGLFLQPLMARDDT
T2 sequence (P12392 whole entry): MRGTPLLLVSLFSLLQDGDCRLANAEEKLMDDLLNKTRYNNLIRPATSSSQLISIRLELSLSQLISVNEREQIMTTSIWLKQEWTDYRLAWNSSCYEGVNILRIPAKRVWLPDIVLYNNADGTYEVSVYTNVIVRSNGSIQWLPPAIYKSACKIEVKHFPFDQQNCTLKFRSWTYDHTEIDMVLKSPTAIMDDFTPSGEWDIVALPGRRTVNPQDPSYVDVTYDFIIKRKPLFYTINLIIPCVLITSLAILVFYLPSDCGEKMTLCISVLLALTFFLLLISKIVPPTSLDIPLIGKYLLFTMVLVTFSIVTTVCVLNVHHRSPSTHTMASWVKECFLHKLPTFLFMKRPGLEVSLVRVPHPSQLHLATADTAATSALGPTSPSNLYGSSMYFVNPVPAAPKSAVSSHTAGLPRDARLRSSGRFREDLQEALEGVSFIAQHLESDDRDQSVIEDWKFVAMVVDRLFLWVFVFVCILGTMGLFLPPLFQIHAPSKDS
How it was run: (§2)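 Incubation was 4 h at room temperature, followed by rapid filtration, washing and liquid scintillation counting. Nonspecific binding was defined with 300 μM nicotine. Values are the mean ± SEM of four measurements.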

[4] = molecular target: T3, Neuronal acetylcholine receptor; alpha4/beta2 (Rattus norvegicus, UniProt P09483+P12390); experiment: Displacement of [3H]epibatidine from alpha4beta2 nAChR (unknown origin) expressed in HEK cell membranes after 4 hrs by liquid scintillation counting method; how it was run: as §2
T3 sequence (P09483 whole entry): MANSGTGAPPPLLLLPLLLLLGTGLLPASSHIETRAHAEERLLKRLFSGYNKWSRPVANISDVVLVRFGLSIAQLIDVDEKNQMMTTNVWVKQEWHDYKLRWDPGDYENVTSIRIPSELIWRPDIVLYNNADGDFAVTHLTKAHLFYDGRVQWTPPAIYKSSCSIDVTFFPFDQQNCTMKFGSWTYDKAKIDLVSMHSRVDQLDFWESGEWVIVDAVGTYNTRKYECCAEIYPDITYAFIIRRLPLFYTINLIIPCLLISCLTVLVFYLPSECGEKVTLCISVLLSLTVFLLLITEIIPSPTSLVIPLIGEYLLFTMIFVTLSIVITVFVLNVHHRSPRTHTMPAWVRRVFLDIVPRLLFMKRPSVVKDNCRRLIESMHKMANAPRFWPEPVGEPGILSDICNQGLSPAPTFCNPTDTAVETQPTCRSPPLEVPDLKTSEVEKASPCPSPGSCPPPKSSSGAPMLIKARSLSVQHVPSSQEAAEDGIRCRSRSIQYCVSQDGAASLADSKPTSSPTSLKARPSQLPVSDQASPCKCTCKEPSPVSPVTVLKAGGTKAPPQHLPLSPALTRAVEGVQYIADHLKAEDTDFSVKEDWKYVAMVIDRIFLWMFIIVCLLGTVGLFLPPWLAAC
T3 sequence (P12390 whole entry): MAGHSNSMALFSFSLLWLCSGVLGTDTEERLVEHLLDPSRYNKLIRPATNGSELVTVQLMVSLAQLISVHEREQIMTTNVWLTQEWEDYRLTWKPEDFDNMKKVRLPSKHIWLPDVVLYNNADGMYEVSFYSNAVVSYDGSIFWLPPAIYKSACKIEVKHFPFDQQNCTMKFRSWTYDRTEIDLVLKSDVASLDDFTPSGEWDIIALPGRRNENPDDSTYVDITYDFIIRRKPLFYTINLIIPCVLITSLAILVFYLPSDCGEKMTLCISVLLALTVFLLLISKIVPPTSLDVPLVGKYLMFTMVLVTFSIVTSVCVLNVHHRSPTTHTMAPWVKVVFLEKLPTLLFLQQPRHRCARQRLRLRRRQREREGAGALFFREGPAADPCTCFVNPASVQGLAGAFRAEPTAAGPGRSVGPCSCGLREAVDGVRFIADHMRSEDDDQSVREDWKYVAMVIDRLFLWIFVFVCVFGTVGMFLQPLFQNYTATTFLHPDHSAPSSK

[5] = molecular target: T4, Neuronal acetylcholine receptor subunit alpha-7 (Rattus norvegicus, UniProt Q05941); experiment: Displacement of [3H]epibatidine from alpha7 nAChR (unknown origin) expressed in HEK cell membranes after 4 hrs by liquid scintillation counting method; how it was run: as §2
T4 sequence (Q05941 whole entry): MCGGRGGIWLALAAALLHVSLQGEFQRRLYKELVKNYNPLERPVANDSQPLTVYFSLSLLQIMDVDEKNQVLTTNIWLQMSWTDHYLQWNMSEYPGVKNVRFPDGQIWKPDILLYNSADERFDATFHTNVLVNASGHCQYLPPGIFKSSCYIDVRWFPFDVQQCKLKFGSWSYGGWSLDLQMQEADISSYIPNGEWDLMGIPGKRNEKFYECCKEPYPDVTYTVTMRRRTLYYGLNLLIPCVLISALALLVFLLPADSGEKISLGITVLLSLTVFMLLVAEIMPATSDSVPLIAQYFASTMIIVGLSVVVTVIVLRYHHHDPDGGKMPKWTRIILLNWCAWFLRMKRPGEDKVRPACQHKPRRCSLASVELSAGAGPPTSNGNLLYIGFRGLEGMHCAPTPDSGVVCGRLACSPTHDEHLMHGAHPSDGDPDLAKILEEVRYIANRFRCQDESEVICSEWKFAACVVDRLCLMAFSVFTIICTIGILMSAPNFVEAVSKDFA

[6] = species: Homo sapiens; experiment: Selectivity ratio of Ki for displacement of [3H]epibatidine from alpha3beta4 nAChR (unknown origin) expressed in HEK cell membranes to Ki for displacement of [3H]epibatidine from alpha4beta2 nAChR (unknown origin) expressed in HEK cell membranes
[7] = molecular target: Neuronal acetylcholine receptor; experiment: Displacement of [3H]epibatidine from rat forebrain nAChR after 4 hrs by liquid scintillation counting method; how it was run: as §2
[8] = molecular target: T2, Neuronal acetylcholine receptor; alpha3/beta4; experiment: Agonist activity at rat alpha3beta4 nAChR by cell-based rubidium flux assay; how it was run: as §1
[9] = molecular target: Neuronal acetylcholine receptor; alpha3/beta4 (Rattus norvegicus) (UniProt P04757+P12392); experiment: Agonist activity at rat alpha3beta4 nAChR by cell-based rubidium flux assay relative to 100 uM nicotine
How it was run: as §1, with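 “counts. […]” for “counts.”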

[10] = molecular target: T1, Neuronal acetylcholine receptor; alpha4/beta2; experiment: Agonist activity at human alpha4beta2 nAChR by cell-based rubidium flux assay relative to 100 uM nicotine; how it was run: as §1
[11] = species: Homo sapiens; experiment: Selectivity ratio of EC50 for agonist activity at rat alpha3beta4 nAChR (unknown origin) to EC50 for agonist activity at alpha4beta2 nAChR (unknown origin)
[12] = molecular target: T3, Neuronal acetylcholine receptor; alpha4/beta2; experiment: Agonist activity at rat alpha4beta2 expressed in Xenopus oocytes at -60 mV holding potential by electrophysiology method; format: cell-based
How it was run: (§3)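 Defolliculated X. laevis oocytes were injected with about 50 nL of rat subunit mRNA at 1 μg/μL. For α3β2 and α4β2 the subunits were mixed 1:1. Recording was by two-electrode voltage clamp at −60 mV and about 24 °C, with perfusion in HEPES-buffered NaCl/KCl/CaCl2/MgCl2. Agonist was applied for 3–4 s every 4–5 min. Peak currents were normalised to 1 mM ACh (nAChR) or 10 μM mCPBG (5-HT3A) and fitted to the Hill equation.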

[13] = molecular target: T5, Neuronal acetylcholine receptor; alpha4/beta2 (Rattus norvegicus) (UniProt P09483+P12390); experiment: Agonist activity at rat alpha4beta2 expressed in Xenopus oocytes at -60 mV holding potential by electrophysiology method relative to acetylcholine; format: cell-based; how it was run: as §3
[14] = molecular target: T4, Neuronal acetylcholine receptor subunit alpha-7; experiment: Agonist activity at rat alpha7 nAChR expressed in Xenopus oocytes at -60 mV holding potential by electrophysiology method; format: cell-based; how it was run: as §3
[15] = molecular target: Neuronal acetylcholine receptor subunit alpha-7 (Rattus norvegicus) (UniProt Q05941); experiment: Agonist activity at rat alpha7 nAChR expressed in Xenopus oocytes at -60 mV holding potential by electrophysiology method relative to acetylcholine; format: cell-based; how it was run: as §3
Sequence of Neuronal acetylcholine receptor subunit alpha-7 (Rattus norvegicus) (Q05941 whole entry): as above

[16] = tested on: Mus musculus; experiment: Toxicity in iv dosed Swiss-Webster mouse; format: organism-based; conditions: in vivo
How it was run: (§4)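 Weanling male White Swiss-Webster mice (15–20 g) were fasted for 12 h. Compound in physiological buffered saline was given intravenously via the tail vein. Mice were then returned to their pens for observation of signs.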

[17] = tested on: Mus musculus; experiment: Toxicity in Swiss-Webster mouse assessed as piloerection at 40 ug/kg, iv; format: organism-based; conditions: in vivo, 0.04 mg/kg; how it was run: as §4
[18] = tested on: Mus musculus; experiment: Toxicity in Swiss-Webster mouse assessed as elevated respiration at 40 ug/kg, iv; format: organism-based; conditions: in vivo, 0.04 mg/kg; how it was run: as §4
[19] = tested on: Mus musculus; experiment: Toxicity in Swiss-Webster mouse assessed as piloerection at 40 ug/kg, iv measured within 1 min; format: organism-based; conditions: in vivo, 0.04 mg/kg; how it was run: as §4
[20] = tested on: Mus musculus; experiment: Toxicity in Swiss-Webster mouse assessed as elevated respiration at 40 ug/kg, iv measured within 1 min; format: organism-based; conditions: in vivo, 0.04 mg/kg; how it was run: as §4
[21] = tested on: Mus musculus; experiment: Toxicity in Swiss-Webster mouse assessed as piloerection at 50 ug/kg, iv; format: organism-based; conditions: in vivo, 0.05 mg/kg; how it was run: as §4
[22] = tested on: Mus musculus; experiment: Toxicity in Swiss-Webster mouse assessed as elevated respiration at 50 ug/kg, iv; format: organism-based; conditions: in vivo, 0.05 mg/kg; how it was run: as §4
[23] = tested on: Mus musculus; experiment: Toxicity in Swiss-Webster mouse assessed as hyperactivity at 50 ug/kg, iv; format: organism-based; conditions: in vivo, 0.05 mg/kg; how it was run: as §4
[24] = tested on: Mus musculus; experiment: Toxicity in Swiss-Webster mouse assessed as death at 50 ug/kg, iv measured within 30 secs; format: organism-based; conditions: in vivo, 0.05 mg/kg, 0.5 min; how it was run: as §4
[25] = tested on: Mus musculus; experiment: Toxicity in Swiss-Webster mouse assessed as tonic-clonic seizures at 50 ug/kg, iv measured within 30 secs; format: organism-based; conditions: in vivo, 0.05 mg/kg, 0.5 min; how it was run: as §4
[26] = molecular target: Neuronal acetylcholine receptor; alpha3/beta2 (Rattus norvegicus, UniProt P04757+P12390); experiment: Agonist activity at rat alpha3beta2 expressed in Xenopus oocytes at -60 mV holding potential by electrophysiology method; format: cell-based; how it was run: as §3
Sequence of Neuronal acetylcholine receptor; alpha3/beta2 (P04757 whole entry): as the sequence (P04757 whole entry) above
Sequence of Neuronal acetylcholine receptor; alpha3/beta2 (P12390 whole entry): as the sequence (P12390 whole entry) above

[27] = molecular target: T6, Neuronal acetylcholine receptor; alpha3/beta2 (Rattus norvegicus) (UniProt P04757+P12390); experiment: Agonist activity at rat alpha3beta2 expressed in Xenopus oocytes at -60 mV holding potential by electrophysiology method relative to acetylcholine; format: cell-based; how it was run: as §3
[28] = molecular target: T7, 5-hydroxytryptamine receptor 3A (Rattus norvegicus, UniProt P35563); experiment: Agonist activity at rat 5HT3A expressed in Xenopus oocytes at -60 mV holding potential by electrophysiology method; format: cell-based; how it was run: as §3
T7 sequence (P35563 whole entry): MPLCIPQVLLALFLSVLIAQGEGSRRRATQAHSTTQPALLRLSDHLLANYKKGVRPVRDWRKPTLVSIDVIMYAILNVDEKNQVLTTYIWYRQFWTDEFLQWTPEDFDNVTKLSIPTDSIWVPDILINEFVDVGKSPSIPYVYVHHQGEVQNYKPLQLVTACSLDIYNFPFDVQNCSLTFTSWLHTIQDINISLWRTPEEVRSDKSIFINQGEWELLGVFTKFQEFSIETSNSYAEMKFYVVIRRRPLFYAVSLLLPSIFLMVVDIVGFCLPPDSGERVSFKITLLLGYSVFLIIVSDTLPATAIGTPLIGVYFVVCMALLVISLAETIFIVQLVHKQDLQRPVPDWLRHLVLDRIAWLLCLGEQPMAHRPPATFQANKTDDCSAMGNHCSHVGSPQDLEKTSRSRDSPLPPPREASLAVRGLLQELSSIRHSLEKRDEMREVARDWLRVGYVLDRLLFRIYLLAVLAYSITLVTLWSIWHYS

[29] = molecular target: T8, 5-hydroxytryptamine receptor 3A (Rattus norvegicus) (UniProt P35563); experiment: Agonist activity at rat 5HT3A expressed in Xenopus oocytes at -60 mV holding potential by electrophysiology method relative to metachlorophenylbiguanide; format: cell-based; how it was run: as §3
T8 sequence (whole entry): T7 sequence (P35563 whole entry)

[30] = molecular target: T6, Neuronal acetylcholine receptor; alpha3/beta2 (Rattus norvegicus); experiment: Agonist activity at rat alpha3beta2 expressed in Xenopus oocytes at 10 nM at -60 mV holding potential in presence of dihydro-beta-erythroidine by electrophysiology method; format: cell-based
[31] = molecular target: T5, Neuronal acetylcholine receptor; alpha4/beta2 (Rattus norvegicus); experiment: Agonist activity at rat alpha4beta2 expressed in Xenopus oocytes at 10 nM at -60 mV holding potential in presence of dihydro-beta-erythroidine by electrophysiology method; format: cell-based
[32] = molecular target: Neuronal acetylcholine receptor subunit alpha-7 (Rattus norvegicus) (UniProt Q05941); experiment: Agonist activity at rat alpha7 nAChR expressed in Xenopus oocytes at 10 uM at -60 mV holding potential by electrophysiology method in presence of methyllycaconitine; format: cell-based
[33] = molecular target: T8, 5-hydroxytryptamine receptor 3A (Rattus norvegicus); experiment: Agonist activity at rat 5HT3A expressed in Xenopus oocytes at 100 uM at -60 mV holding potential in presence of tropisetron by electrophysiology method; format: cell-based
How it was run: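 Oocytes expressing rat 5-HT3A were held at −60 mV under two-electrode voltage clamp. Tropisetron (30 nM) was pre-applied for 2 min before 100 μM agonist was applied, with n=4.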

[34] = species: Rattus norvegicus; experiment: Selectivity ratio of EC50 for rat alpha7 nAChR expressed in Xenopus oocytes to EC50 rat alpha4beta2 expressed in Xenopus oocytes; format: cell-based
[35] = tested on: Mus musculus; experiment: Toxicity in Swiss-Webster mouse assessed as piloerection at 10 mg/kg, iv; format: organism-based; conditions: in vivo; how it was run: as §4
[36] = tested on: Mus musculus; experiment: Toxicity in Swiss-Webster mouse assessed as elevated respiration at 10 mg/kg, iv; format: organism-based; conditions: in vivo; how it was run: as §4
[37] = tested on: Mus musculus; experiment: Toxicity in Swiss-Webster mouse assessed as hyperactivity at 10 mg/kg, iv; format: organism-based; conditions: in vivo; how it was run: as §4

T1 sequence (P17787 whole entry): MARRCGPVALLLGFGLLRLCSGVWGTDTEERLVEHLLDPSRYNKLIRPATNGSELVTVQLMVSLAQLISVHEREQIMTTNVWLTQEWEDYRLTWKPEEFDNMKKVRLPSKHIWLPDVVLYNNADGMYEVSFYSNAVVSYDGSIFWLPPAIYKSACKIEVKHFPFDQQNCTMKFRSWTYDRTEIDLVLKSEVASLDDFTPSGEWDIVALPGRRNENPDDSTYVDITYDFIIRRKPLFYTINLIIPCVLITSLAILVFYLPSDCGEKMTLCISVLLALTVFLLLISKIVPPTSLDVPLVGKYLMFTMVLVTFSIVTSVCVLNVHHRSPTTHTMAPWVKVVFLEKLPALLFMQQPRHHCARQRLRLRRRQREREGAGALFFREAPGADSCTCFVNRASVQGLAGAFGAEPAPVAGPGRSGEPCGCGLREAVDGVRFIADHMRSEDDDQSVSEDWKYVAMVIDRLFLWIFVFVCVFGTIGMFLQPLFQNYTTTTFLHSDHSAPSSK
T1 sequence (P43681 whole entry): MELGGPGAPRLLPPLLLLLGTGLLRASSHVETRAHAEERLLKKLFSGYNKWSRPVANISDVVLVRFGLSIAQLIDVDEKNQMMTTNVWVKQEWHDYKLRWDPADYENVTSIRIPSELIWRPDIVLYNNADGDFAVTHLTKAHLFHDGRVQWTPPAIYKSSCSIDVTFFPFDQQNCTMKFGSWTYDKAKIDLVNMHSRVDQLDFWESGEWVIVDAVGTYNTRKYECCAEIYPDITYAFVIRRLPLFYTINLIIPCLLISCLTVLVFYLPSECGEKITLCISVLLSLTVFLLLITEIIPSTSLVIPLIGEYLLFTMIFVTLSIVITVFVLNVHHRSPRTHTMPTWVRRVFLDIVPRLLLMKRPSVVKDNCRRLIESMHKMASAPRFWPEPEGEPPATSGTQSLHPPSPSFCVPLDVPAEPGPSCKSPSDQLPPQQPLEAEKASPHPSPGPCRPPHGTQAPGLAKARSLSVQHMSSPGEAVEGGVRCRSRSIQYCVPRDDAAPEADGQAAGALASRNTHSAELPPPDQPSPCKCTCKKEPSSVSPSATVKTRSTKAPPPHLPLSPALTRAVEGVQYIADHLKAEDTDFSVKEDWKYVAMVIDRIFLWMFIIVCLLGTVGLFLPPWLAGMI

Row | SMILES | EC50 [1] | LD50 [2] | Ki [3] | Ki [4] | Ki [5] | Ratio Ki [6] | Ki [7] | EC50 [8] | Emax [9] | Emax [10] | Ratio EC50 [11] | EC50 [12] | Imax [13] | EC50 [14] | Imax [15] | LD50 [16] | further results
1 | CN1CCC[C@H]1c1ccccc1 | 2.1 µM | 0.3 mg/kg | – | – | – | – | – | – | – | – | – | – | – | – | – | – | –
2 | Clc1ccc2c(n1)O[C@]13CC[C@H]1NC[C@H]23 | 0.2 µM | – | 0.0091 µM | 0.00027 µM | 0.0044 µM | 34 | 0.00087 µM | 0.57 µM | 91% | 45% | 2.9 | 0.0015 µM | 0.37% | 4 µM | 1.1% | 0.072 mg/kg | Activity [17]: Toxic; Activity [18]: Toxic; Activity [19]: Non-Toxic; Activity [20]: Non-Toxic; Activity [21]: Toxic; Activity [22]: Toxic; Activity [23]: Toxic; Activity [24]: Toxic; Activity [25]: Toxic
3 | Clc1ccc2c(n1)OC13CCC1NCC23 (racemic) | 0.2 µM | – | 0.011 µM | 0.00035 µM | 0.0054 µM | 31 | 0.0011 µM | 0.75 µM | 91% | 42% | 3.7 | 0.0031 µM | 0.32% | 9.9 µM | 1.08% | 0.27 mg/kg | EC50 [26]: 19 µM; Imax [27]: 0.25%; EC50 [28]: 29 µM; Imax [29]: 0.79%; Activity [30]: inactive; Activity [31]: inactive; Activity [32]: inactive; Activity [33]: inactive; Ratio EC50 [34]: 3200
4 | Clc1ccc(C2CC3CCC2N3)cn1 (racemic) [EPIBATIDINE] | – | – | – | – | – | – | – | – | 114% | 135% | – | – | – | – | – | 0.0015 mg/kg | –
5 | O=c1cccc2n1C[C@@H]1CNC[C@H]2C1 [CYTISINICLINE] | – | 1.73 mg/kg | – | – | – | – | – | – | – | – | – | – | – | – | – | – | –
6 | Clc1ccc2c(n1)O[C@@]13CC[C@@H]1NC[C@@H]23 [PHANTASMIDINE] | 56 µM | – | 0.39 µM | 0.012 µM | 0.13 µM | 33 | 0.029 µM | 27 µM | 53% | 110% | 0.49 | 0.045 µM | 0.43% | 21 µM | 1.02% | > 10 mg/kg | Activity [35]: Toxic; Activity [36]: Toxic; Activity [37]: Toxic

Reference: ChEMBL document CHEMBL4251743, “Absolute Configuration and Pharmacology of the Poison Frog Alkaloid Phantasmidine” (J Nat Prod, 2018)
